pIC50: −log10 of the molar value. Activity calls are given as the source filed them. The rule behind the calls is not given here.
Tests used:
[1] = target: T1, DNA (cytosine-5)-methyltransferase 3A (Homo sapiens, UniProt Q9Y6K1); test: (§1) Inhibition of N-terminal His6-tagged DNMT3A (623 to 908 residues) (unknown origin) expressed in Escherichia coli BL21 (DE3) coexpressing DNMT3L (160 to 386 C-terminal residues) (unknown origin) assessed as reduction in oligonucleosome methylation at 100 uM preincubated for 15 mins followed by addition of [3H]-SAM measured after 4 hrs by liquid scintillation counting method
Outline: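 DNMT3A/3L complex activity measured by radioactive methylation assay. Single-point screen at 100µM per compound, with sinefungin (a SAM competitor) run as the reference inhibitor.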

[2] = target: T1, DNA (cytosine-5)-methyltransferase 3A; test: as §1, with “methylation” for “methylation at 100 uM”
Outline: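 IC50 determined from a dose-response in the same radioactive methylation assay on DNMT3A/3L. Sinefungin served as the SAM-competitive reference inhibitor.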

[3] = test system: THP-1; test: Growth inhibition of human THP1 cells at 12.5 to 200 uM measured after 48 hrs by AlamarBlue assay; assay type: functional, cell-based
Outline: (§2)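 AML cells were exposed to 12.5, 25, 50, 100 and 200µM for 48 hours before viability read-out: Kasumi-1, MV4-11 and THP-1.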

[4] = test system: KG-1; test: Growth inhibition of human KG1 cells at 12.5 to 200 uM measured after 72 hrs by AlamarBlue assay; assay type: functional, cell-based
Outline: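 KG-1 AML cells were treated at 12.5, 25, 50, 100 and 200µM, with viability read after 72 hours of exposure.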

[5] = test system: HeLa; test: Growth inhibition of human HeLa cells at 12.5 to 200 uM measured after 4 days by AlamarBlue assay; assay type: functional, cell-based
[6] = test system: MV4-11; test: Growth inhibition of human MV4-11 cells at 12.5 to 200 uM measured after 48 hrs by AlamarBlue assay; assay type: functional, cell-based; outline: as §2
[7] = test system: Kasumi 1; test: Growth inhibition of human Kasumi-1 cells at 12.5 to 200 uM measured after 48 hrs by AlamarBlue assay; assay type: functional, cell-based; outline: as §2

T1 sequence (Q9Y6K1 whole entry, looked up, the tested form may be a part): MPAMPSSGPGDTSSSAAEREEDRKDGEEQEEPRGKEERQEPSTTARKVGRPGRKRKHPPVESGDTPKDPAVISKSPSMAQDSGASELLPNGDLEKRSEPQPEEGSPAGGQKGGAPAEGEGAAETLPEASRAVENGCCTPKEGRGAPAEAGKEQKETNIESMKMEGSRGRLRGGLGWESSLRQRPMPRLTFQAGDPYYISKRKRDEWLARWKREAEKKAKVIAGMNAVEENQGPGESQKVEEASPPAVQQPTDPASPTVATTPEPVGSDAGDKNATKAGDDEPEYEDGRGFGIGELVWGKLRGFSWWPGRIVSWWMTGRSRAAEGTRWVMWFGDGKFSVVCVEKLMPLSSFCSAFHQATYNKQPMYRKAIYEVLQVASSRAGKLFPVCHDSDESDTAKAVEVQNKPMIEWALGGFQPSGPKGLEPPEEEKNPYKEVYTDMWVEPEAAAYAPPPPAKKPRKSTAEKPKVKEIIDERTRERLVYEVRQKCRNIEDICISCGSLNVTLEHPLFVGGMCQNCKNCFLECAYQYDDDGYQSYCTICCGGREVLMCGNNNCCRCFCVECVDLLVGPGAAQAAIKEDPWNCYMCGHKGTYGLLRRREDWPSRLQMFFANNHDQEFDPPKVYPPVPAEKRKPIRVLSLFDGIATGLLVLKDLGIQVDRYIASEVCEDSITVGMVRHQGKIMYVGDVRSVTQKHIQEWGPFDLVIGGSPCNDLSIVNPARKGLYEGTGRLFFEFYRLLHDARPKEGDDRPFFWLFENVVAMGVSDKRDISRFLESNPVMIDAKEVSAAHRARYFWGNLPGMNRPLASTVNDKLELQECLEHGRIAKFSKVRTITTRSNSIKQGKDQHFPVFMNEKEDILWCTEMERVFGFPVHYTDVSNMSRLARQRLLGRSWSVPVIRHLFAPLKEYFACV

SMILES	inhibition [1]	also measured
COCCN1C(=O)c2ccc(C(=O)Nc3ccc(Br)cc3C(=O)O)cc2C1=O	-8%	–
Cc1ccc(O)c(NC(=O)c2ccc3c(c2)C(=O)N(Cc2cccnc2)C3=O)c1	6%	–
COc1ccccc1N1C(=O)c2ccc(C(=O)Nc3ccccc3O)cc2C1=O	1%	–
O=C(Nc1ccccc1Cl)c1ccc2c(c1)C(=O)N(Cc1ccco1)C2=O	13%	–
O=C(O)c1ccc(NC(=O)c2ccc3c(c2)C(=O)N(Cc2ccco2)C3=O)cc1	92%	pIC50 [2]: 4.19
Cc1cc(Br)ccc1NC(=O)c1ccc2c(c1)C(=O)N(CC(C)C)C2=O	8%	–
Cc1cc(O)ccc1NC(=O)c1ccc2c(c1)C(=O)N(Cc1cccnc1)C2=O	11%	–
O=C(Nc1ccc(Br)cc1C(=O)O)c1ccc2c(c1)C(=O)N(c1cc(Cl)ccc1C(=O)O)C2=O	67%	growth inhibition (GI) [3]: Active; growth inhibition (GI) [4]: Active; growth inhibition (GI) [5]: Active; growth inhibition (GI) [6]: Active; pIC50 [2]: 4.39; growth inhibition (GI) [7]: Active
CCOc1ccc(NC(=O)c2ccc3c(c2)C(=O)N(c2ccccc2)C3=O)cc1	19%	–
COc1ccccc1NC(=O)c1ccc2c(c1)C(=O)N(Cc1ccco1)C2=O	3%	–
CCOc1ccccc1N1C(=O)c2ccc(C(=O)Nc3ccc(Br)cc3C(=O)O)cc2C1=O	56%	–
CC(C)(C)N1C(=O)c2ccc(C(=O)Nc3ccc(C(=O)O)cc3)cc2C1=O	11%	–
CC(c1ccccc1)N1C(=O)c2ccc(C(=O)Nc3ccc(Br)cc3C(=O)O)cc2C1=O (configuration not stated)	Active	growth inhibition (GI) [3]: Active; growth inhibition (GI) [4]: Active; growth inhibition (GI) [5]: Active; growth inhibition (GI) [6]: Active; pIC50 [2]: 4.33; growth inhibition (GI) [7]: Active
COc1ccc(N2C(=O)c3ccc(C(=O)Nc4ccccc4OC)cc3C2=O)cc1	4%	–
